Activity calls are given as the source filed them. The rule behind the calls is not given here.
How the values were obtained:
[1] = biological target: T1, Phosphotyrosine-protein phosphatase PTPB (Mycobacterium tuberculosis) (UniProt P96830); assay: Inhibition of Mycobacterium tuberculosis N-terminal His6-tagged PTPB at 20 uM using pNPP as substrate
T1 sequence (whole entry): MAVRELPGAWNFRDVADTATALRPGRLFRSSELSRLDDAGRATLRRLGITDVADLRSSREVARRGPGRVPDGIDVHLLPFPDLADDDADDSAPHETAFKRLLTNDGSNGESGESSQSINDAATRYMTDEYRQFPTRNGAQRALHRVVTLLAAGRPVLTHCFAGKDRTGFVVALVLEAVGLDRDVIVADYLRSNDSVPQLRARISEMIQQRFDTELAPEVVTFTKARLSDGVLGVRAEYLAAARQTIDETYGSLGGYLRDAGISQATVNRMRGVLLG

[2] = biological target: T1, Phosphotyrosine-protein phosphatase PTPB (Mycobacterium tuberculosis); assay: Inhibition of Mycobacterium tuberculosis PTPB expressed in mouse RAW 264.7 cells assessed as restoration of IFN gamma-induced ERK1/ERK2 phosphorylation at 15 uM after 30 mins by Western blotting; type: cell-based
Summary of the method: (§1)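 RAW 264.7 macrophages (DMEM, 10% FBS, 37°C, 5% CO₂) stably expressing HA-tagged mPTPB (electroporation, G418 0.5 mg/ml selection 2 weeks). Cells at 80% confluency lysed in Triton X-100 buffer with phosphatase/protease inhibitors; pERK1/2 detected by western blot.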

[3] = biological target: T2, Phosphotyrosine-protein phosphatase PTPB (Mycobacterium tuberculosis, UniProt P96830); assay: Inhibition of Mycobacterium tuberculosis N-terminal His6-tagged PTPB preincubated with compound for 30 mins before pNPP substrate addition by microplate spectrophotometer analysis
T2 sequence (P96830 whole entry): T1 sequence (whole entry)

[4] = biological target: T2, Phosphotyrosine-protein phosphatase PTPB; assay: Inhibition of Mycobacterium tuberculosis N-terminal His6-tagged PTPB
[5] = tested on: Mycobacterium tuberculosis; assay: Potentiation of IFN-gamma-induced antimycobacterial activity against Mycobacterium tuberculosis Erdman ATCC 35801 infected in mouse J774A.1 cells assessed as decrease in bacterial load at 10 uM after 7 days; type: functional, organism-based
Summary of the method: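 J774A.1 macrophages on cover slips infected 1 h at 37°C with M. tuberculosis Erdman (1-3 x10⁵ CFU/ml), rinsed, 16 h at 37°C/5% CO₂, then compound 10 µM with amikacin and IFN-γ 50 U/mL; triplicates. After 7 days cells lysed with 0.25% SDS, dilutions plated on 7H11 agar, colonies counted after 2-3 weeks.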

[6] = biological target: T1, Phosphotyrosine-protein phosphatase PTPB (Mycobacterium tuberculosis); assay: Inhibition of Mycobacterium tuberculosis PTPB expressed in mouse RAW 264.7 cells assessed as restoration of IFN gamma-induced ERK1/ERK2 phosphorylation after 30 mins by Western blotting; type: cell-based; summary of the method: as §1
[7] = tested on: Mycobacterium tuberculosis; assay: Antimycobacterial activity against Mycobacterium tuberculosis Erdman ATCC 35801 after 7 days by microplate alamar blue assay; type: functional; conditions: Erdman ATCC 35801, 168 h
Summary of the method: (§2)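 MABA read-out after 7 day incubation in Middlebrook 7H12 medium against replicating M. tuberculosis cultures.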

J774.A1 = assay: Cytotoxicity at mouse J774A1 cells up to 100 uM after 72 hrs by MTS assay; type: cell-based; conditions: j774.a1, 72 h
Summary of the method: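 J774A.1 cells exposed 72 h; viability from MTS conversion to formazan.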

[8] = tested on: Mycobacterium tuberculosis; assay: Antimycobacterial activity against Mycobacterium tuberculosis H37Rv after 7 days by microplate alamar blue assay; type: functional; conditions: 168 h; summary of the method: as §2
[9] = biological target: T2, Phosphotyrosine-protein phosphatase PTPB; assay: Inhibition of Mycobacterium tuberculosis PTPB expressed in Escherichia coli after 5 mins by microplate spectrophotometer analysis
[10] = biological target: T2, Phosphotyrosine-protein phosphatase PTPB; assay: Competitive inhibition of Mycobacterium tuberculosis N-terminal His6-tagged PTPB assessed as production of p-nitrophenol from pNPP substrate by Lineweaver-Burk plot analysis
[11] = biological target: T1, Phosphotyrosine-protein phosphatase PTPB (Mycobacterium tuberculosis); conditions: RAW, 5 to 10 uM
[12] = biological target: T2, Phosphotyrosine-protein phosphatase PTPB; assay: Non-competitive inhibition of Mycobacterium tuberculosis N-terminal His6-tagged PTPB assessed as production of p-nitrophenol from pNPP substrate by Lineweaver-Burk plot analysis
[13] = biological target: T1, Phosphotyrosine-protein phosphatase PTPB (Mycobacterium tuberculosis); assay: Inhibition of Mycobacterium tuberculosis PTPB expressed in mouse RAW 264.7 cells assessed as restoration of IFN gamma-induced ERK1/ERK2 phosphorylation at 10 uM after 30 mins by Western blotting; type: cell-based; summary of the method: as §1

SMILES	inhibition [1]	IC50 [3] [µM]	IC50 [4] [µM]	other results
COc1ccc(N2CCN(C(c3cccs3)C(C)NC(=O)C(=O)N3CCCCC3)CC2)cc1 (configuration not stated)	inactive			inhibition [2]: inactive
CC(NC(=O)C(=O)NCc1ccc2c(c1)OCO2)C(c1cccs1)N1CCN(c2ccccc2)CC1 (configuration not stated)		25.1	30.4	
CC(NS(=O)(=O)c1ccc2c3c(cccc13)C(=O)N2)C1C2CC3CC(C2)CC1C3 (configuration not stated)	inactive			
O=C1Nc2ccc(S(=O)(=O)N(CCO)CCO)c3cccc1c23	inactive			
COc1ccc(N2CCN(C(c3cccs3)C(C)NC(=O)C(=O)NCc3ccco3)CC2)cc1 (configuration not stated)		6.3	4.8	Activity [5]: Active; inhibition [6]: Dose-dependent effect; MIC [7]: > 100 µM; Activity (J774.A1): Non-toxic; MIC [8]: > 100 µM; IC50 [9]: 5.6 µM; Ki [10]: 3.2 µM
CCCCc1ccc(NS(=O)(=O)c2ccc3c4c(cccc24)C(=O)N3)cc1		1.4	1.2	Activity [5]: Active; MIC [7]: > 100 µM; inhibition [11]: Active; Activity (J774.A1): Non-toxic; MIC [8]: > 100 µM; Ki [12]: 1.1 µM; IC50 [9]: 1.3 µM
CNS(=O)(=O)c1ccc2c3c(cccc13)C(=O)N2	inactive			
Cc1cccc(NS(=O)(=O)c2ccc3c4c(cccc24)C(=O)N3)c1C	inactive			
CCCCCOC(=O)c1c(C)oc2ccc(NS(=O)(=O)c3ccc4c5c(cccc35)C(=O)N4)cc12		20.8	21.1	
O=C1Nc2ccc(S(=O)(=O)Nc3ccc4oc5c(c4c3)CCCC5)c3cccc1c23		10.8	10.3	
COc1ccc(N2CCN(C(c3cccs3)C(C)NC(=O)C(=O)N3CCCC3)CC2)cc1 (configuration not stated)	inactive			
NS(=O)(=O)c1ccc2c3c(cccc13)C(=O)N2	inactive			inhibition [13]: inactive
CC(NC(=O)C(=O)NCCc1c[nH]c2ccccc12)C(c1cccs1)N1CCN(c2ccc(F)cc2)CC1 (configuration not stated)		17.5	12.1	
CCN1CCN(C(c2cccs2)C(C)NC(=O)C(=O)NCCc2c[nH]c3ccccc23)CC1 (configuration not stated)	inactive			
CC(NC(=O)C(=O)N1CCCCC1)C(c1cccs1)N1CCN(c2ccccc2)CC1 (configuration not stated)	inactive			
CC(NC(=O)C(=O)NCc1cccnc1)C(c1cccs1)N1CCN(c2ccc(F)cc2)CC1 (configuration not stated)		14	9.1	inhibition [6]: Dose-dependent effect; IC50 [9]: 11.5 µM; Ki [10]: 4 µM
CC(NC(=O)C(=O)N1CCCCC1)C(c1cccs1)N1CCN(c2ccc(F)cc2)CC1 (configuration not stated)	inactive			
CCCCCCCOC(=O)c1c(C)oc2ccc(NS(=O)(=O)c3ccc4c5c(cccc35)C(=O)N4)cc12		22.8	19.5	
O=C1Nc2ccc(S(=O)(=O)NCCO)c3cccc1c23	inactive			
O=C1Nc2ccc(S(=O)(=O)N3CCOCC3)c3cccc1c23	inactive			
CCN1CCN(C(c2cccs2)C(C)NC(=O)C(=O)N2CCOCC2)CC1 (configuration not stated)	inactive			
Cc1ccccc1NS(=O)(=O)c1ccc2c3c(cccc13)C(=O)N2	inactive			
Cc1oc2ccc(NS(=O)(=O)c3ccc4c5c(cccc35)C(=O)N4)cc2c1C(=O)OC(C)C	inactive			
CC(NC(=O)C(=O)N1CCCCC1)C(c1cccs1)N1CCN(C)CC1 (configuration not stated)	inactive			
COc1ccccc1CNC(=O)C(=O)NC(C)C(c1cccs1)N1CCN(c2ccc(F)cc2)CC1 (configuration not stated)		15.8	11.4	
O=C1Nc2ccc(S(=O)(=O)Nc3cc(Cl)c(O)c4ccccc34)c3cccc1c23		12.8	15.5	
CC(NC(=O)C(=O)NCc1ccco1)C(c1cccs1)N1CCN(C)CC1 (configuration not stated)	inactive			
O=C1Nc2ccc(S(=O)(=O)NCc3ccccc3)c3cccc1c23	inactive			
